In ChEMBL document CHEMBL3098017, “Discovery and in Vivo Evaluation of Potent Dual CYP11B2 (Aldosterone Synthase) and CYP11B1 Inhibitors” (ACS Med Chem Lett, 2013):

Tests used:
Rattus norvegicus [1] = experiment: Reduction of angiotensin 2-stimulated plasma aldosterone time-weighted average (0 to 8 hrs) in Sprague-Dawley rat at 1 mg/kg, po; assay type: functional; set-up: scale not given: the % may be the effect or the level left
How it was run: (§1)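 Angiotensin-II infusion in Sprague–Dawley rats (n = 3) raised baseline plasma aldosterone; oral dosing in corn starch/water or HCl (1.5 equiv of 1 N)/cornstarch/water; plasma sampled at set times; time-weighted average drug level 0–8 h; time-weighted average % fall in plasma aldosterone from baseline.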

Rattus norvegicus [2] = experiment: Time-weighted average (0 to 8 hrs) in Sprague-Dawley rat at 1 mg/kg, po; assay type: ADME, organism-based; set-up: dose 1 mg/kg, route oral; conditions: in vivo; how it was run: as §1
[3] = Oral bioavailability in Sprague-Dawley rat at 1 mg/kg; assay type: ADME, organism-based; conditions: in vivo
How it was run: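 Sprague–Dawley rats (n = 3), oral dose in corn starch/water or HCl (1.5 equiv of 1 N)/cornstarch/water; %F calculated against a 0.3 mg/kg intra-arterial dose.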

[4] = target: T1, Cytochrome P450 11B2, mitochondrial (Homo sapiens, UniProt P19099); experiment: Inhibition of CYP11B2 in human NCI-H295R cells assessed as inhibition of angiotensin-2-induced aldosterone production after 24 hrs by RIA; assay type: cell-based
T1 sequence (P19099 whole entry): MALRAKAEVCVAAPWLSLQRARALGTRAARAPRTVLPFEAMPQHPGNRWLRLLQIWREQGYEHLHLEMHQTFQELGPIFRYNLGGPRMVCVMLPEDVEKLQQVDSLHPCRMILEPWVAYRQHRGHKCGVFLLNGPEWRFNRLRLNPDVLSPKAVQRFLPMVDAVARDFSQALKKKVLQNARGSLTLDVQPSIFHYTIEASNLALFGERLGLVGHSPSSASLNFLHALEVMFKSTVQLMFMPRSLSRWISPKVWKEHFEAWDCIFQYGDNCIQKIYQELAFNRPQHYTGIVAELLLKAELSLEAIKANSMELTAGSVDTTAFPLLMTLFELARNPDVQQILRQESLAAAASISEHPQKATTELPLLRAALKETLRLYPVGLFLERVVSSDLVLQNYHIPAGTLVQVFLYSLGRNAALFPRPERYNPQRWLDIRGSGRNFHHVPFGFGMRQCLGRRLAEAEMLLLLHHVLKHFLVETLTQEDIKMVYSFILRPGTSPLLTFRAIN

[5] = target: T2, Cytochrome P450 11B1, mitochondrial (Homo sapiens, UniProt P15538); experiment: Inhibition of human recombinant CYP11B1 using 11-deoxycortisol as substrate by cell-based assay
T2 sequence (P15538 whole entry): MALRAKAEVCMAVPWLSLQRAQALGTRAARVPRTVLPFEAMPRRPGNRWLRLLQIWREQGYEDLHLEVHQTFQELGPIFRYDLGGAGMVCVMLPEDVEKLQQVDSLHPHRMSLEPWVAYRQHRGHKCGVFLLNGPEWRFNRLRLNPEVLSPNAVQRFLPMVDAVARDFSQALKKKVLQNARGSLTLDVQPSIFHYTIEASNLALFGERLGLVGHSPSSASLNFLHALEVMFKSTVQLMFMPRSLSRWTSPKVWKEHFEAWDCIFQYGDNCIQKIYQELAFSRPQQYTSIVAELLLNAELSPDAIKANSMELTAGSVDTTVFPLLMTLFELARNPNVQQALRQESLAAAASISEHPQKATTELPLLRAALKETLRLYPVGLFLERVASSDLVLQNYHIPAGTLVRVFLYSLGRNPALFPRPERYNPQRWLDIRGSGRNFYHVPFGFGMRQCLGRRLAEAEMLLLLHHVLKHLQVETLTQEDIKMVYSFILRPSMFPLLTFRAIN

[6] = target: T1, Cytochrome P450 11B2, mitochondrial; experiment: Inhibition of human recombinant CYP11B2 using 11-deoxycorticosterone as substrate by cell-based assay
Aromatase = target: T3, Aromatase (Homo sapiens, UniProt P11511)
T3 sequence (P11511 whole entry): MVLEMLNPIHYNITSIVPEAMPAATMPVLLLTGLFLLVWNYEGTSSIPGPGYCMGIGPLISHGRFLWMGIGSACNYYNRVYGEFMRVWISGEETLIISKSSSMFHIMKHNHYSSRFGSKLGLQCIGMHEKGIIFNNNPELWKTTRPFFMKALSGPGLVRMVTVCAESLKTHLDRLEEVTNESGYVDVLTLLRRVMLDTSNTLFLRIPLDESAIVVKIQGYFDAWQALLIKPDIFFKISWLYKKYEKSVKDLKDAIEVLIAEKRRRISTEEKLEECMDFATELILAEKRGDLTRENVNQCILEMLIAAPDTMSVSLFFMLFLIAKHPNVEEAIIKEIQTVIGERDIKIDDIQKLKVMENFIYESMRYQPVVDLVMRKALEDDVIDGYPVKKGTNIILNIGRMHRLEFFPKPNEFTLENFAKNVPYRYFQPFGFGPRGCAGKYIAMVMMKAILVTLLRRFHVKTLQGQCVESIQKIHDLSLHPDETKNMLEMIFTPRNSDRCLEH

CYP19 (aromatase) = target: T4, CYP19 (aromatase) (Homo sapiens, UniProt P11511); experiment: Inhibition of human CYP19 at 1 uM preincubated for 10 mins followed by protein addition measured after 90 mins by fluorimetric analysis relative to control
T4 sequence (P11511 whole entry): T3 sequence (P11511 whole entry)

[7] = target: T5, Cytochrome P450 11B1, mitochondrial (Rattus norvegicus, UniProt P15393); experiment: Inhibition of rat recombinant CYP11B1 using 11-deoxycortisol as substrate by cell-based assay
T5 sequence (P15393 whole entry): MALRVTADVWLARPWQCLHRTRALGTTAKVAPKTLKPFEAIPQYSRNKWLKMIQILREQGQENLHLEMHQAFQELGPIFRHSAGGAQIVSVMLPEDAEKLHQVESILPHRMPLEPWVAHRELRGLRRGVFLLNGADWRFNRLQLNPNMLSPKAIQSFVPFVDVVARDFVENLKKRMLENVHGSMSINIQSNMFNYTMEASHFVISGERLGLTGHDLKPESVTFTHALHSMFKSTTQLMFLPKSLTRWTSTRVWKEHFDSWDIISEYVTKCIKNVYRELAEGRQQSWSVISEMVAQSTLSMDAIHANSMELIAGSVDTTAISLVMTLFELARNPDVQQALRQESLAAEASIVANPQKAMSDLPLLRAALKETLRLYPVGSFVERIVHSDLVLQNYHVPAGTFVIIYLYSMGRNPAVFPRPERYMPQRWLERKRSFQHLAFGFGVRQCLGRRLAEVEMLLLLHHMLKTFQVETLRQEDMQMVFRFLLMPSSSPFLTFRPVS

[8] = target: T6, Cytochrome P450 11B2, mitochondrial (Rattus norvegicus, UniProt P30099); experiment: Inhibition of rat recombinant CYP11B2 using 11-deoxycorticosterone as substrate by cell-based assay
T6 sequence (P30099 whole entry): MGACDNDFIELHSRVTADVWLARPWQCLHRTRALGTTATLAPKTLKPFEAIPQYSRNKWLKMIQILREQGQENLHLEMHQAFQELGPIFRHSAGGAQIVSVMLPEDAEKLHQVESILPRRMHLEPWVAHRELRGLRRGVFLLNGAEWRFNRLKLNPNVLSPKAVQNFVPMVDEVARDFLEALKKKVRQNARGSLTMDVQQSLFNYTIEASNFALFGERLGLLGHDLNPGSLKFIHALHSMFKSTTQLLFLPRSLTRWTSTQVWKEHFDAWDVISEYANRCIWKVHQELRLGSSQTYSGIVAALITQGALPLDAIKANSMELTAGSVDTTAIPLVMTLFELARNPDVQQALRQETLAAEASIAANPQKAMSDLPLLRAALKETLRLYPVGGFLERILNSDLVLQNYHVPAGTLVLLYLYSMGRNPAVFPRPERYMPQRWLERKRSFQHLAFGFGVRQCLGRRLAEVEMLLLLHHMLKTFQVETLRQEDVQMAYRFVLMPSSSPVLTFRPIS

Cytochrome P450 2D6 = Cytochrome P450 2D6 (Homo sapiens, UniProt P10635)
Sequence of Cytochrome P450 2D6 (P10635 whole entry): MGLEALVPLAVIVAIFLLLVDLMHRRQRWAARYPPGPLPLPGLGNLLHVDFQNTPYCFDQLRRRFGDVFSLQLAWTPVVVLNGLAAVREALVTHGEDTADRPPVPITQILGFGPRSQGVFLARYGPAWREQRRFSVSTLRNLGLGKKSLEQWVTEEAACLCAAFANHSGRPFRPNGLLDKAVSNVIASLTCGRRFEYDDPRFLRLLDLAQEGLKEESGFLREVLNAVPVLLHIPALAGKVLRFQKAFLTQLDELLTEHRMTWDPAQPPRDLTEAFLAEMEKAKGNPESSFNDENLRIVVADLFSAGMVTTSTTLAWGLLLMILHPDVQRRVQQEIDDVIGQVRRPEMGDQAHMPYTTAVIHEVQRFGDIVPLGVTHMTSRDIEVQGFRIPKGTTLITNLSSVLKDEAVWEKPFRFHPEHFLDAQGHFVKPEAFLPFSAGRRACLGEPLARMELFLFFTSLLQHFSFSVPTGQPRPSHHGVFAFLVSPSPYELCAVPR

Cytochrome P450 2C9 = Cytochrome P450 2C9 (Homo sapiens, UniProt P11712)
Sequence of Cytochrome P450 2C9 (P11712 whole entry): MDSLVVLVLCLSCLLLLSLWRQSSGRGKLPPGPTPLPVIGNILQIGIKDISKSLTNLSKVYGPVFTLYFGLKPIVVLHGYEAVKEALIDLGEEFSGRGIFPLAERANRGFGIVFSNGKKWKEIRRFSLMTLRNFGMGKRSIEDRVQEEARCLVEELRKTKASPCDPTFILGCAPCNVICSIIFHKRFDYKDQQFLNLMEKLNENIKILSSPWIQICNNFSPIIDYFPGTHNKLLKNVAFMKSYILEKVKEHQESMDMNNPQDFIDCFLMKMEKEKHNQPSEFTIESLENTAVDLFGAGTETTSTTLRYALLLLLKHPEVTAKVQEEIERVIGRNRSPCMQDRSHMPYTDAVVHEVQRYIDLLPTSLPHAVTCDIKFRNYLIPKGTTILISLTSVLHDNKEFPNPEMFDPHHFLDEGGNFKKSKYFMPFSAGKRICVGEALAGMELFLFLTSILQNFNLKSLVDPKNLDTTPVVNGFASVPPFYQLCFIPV

Row | Cave (Rattus norvegicus [2]) [nM] | bioavailability [3] [%] | IC50 [4] [nM] | inhibition at 1.5 h, 1 µM (CYP19 (aromatase)) [%] | Compound | Activity (Rattus norvegicus [1]) [%] | also measured
1 | 152 | 8 | 2 | – | Fc1ccc(-c2ccccc2[C@H]2CCCCc3cncn32)cc1 | 73 | –
2 | 4 | < 1 | 2 | – | c1ccc(-c2ccccc2[C@H]2CCCCc3cncn32)cc1 | 27 | –
3 | – | – | 42 | – | N#Cc1ccc([C@H]2CCCCc3cncn32)c(F)c1 | 69 | IC50 [5]: 7.2 nM; IC50 [6]: 3.2 nM; IC50 (Aromatase): 1100 nM
4 | – | – | 16 | 100 | N#Cc1ccc([C@H]2CCCCc3cncn32)c(Cl)c1 | – | –
5 | – | – | 520 | – | COc1cc(C#N)ccc1[C@H]1CCCCc2cncn21 | – | –
6 | 6 | 1 | 17 | – | COC(=O)[C@]1(c2ccc(C#N)cc2Cl)CCc2cncn21 | 81 | IC50 (Aromatase): 50 nM
7 | – | – | 3 | – | COC(=O)[C@]1(c2ccc(C#N)cc2OC)CCc2cncn21 | – | –
8 | – | – | 351 | – | COC(=O)[C@]1(c2ccc(C#N)cc2F)CCc2cncn21 | – | –
9 | – | – | 1.5 | 95 | N#Cc1ccc([C@@]2(C(=O)OCc3ccc(F)cc3)CCc3cncn32)c(Cl)c1 | – | IC50 [5]: < 0.1 nM; IC50 [6]: 3.8 nM
10 | 15 | 8 | 5 | 45 | COc1cc(C#N)ccc1[C@@]1(C(=O)N(C)Cc2ccc(F)cc2)CCc2cncn21 | 35 | –
11 | – | – | 441 | – | c1ccc(-c2ccccc2[C@H]2CCc3cncn32)cc1 | – | –
12 | – | – | 140 | – | Fc1ccc(-c2ccccc2[C@H]2CCc3cncn32)cc1 | – | –
13 | 152 | 59 | 13 | – | N#Cc1ccc([C@H]2CCc3cncn32)c(Cl)c1 | 51 | –
14 | 33 | 18 | 5 | 80 | COc1cc(C#N)ccc1[C@H]1CCc2cncn21 | 50 | –
15 | – | – | 8 | 87 | Cc1cc(C#N)ccc1[C@H]1CCc2cncn21 | – | IC50 [7]: 386 nM; IC50 [8]: 24 nM; IC50 [5]: 1.5 nM; IC50 [6]: 0.9 nM
16 | – | – | 10 | 47 | N#Cc1ccc([C@H]2CCc3cncn32)c(Br)c1 | – | –
17 | – | – | 56 | – | N#Cc1ccc([C@H]2CCCc3cncn32)c(-c2ccccc2)c1 | – | –
18 | – | – | 37 | – | c1ccc(-c2ccccc2[C@H]2CCCc3cncn32)cc1 | – | –
19 | – | – | 87 | 20 | N#Cc1ccc([C@H]2CCCc3cncn32)c(F)c1 | – | –
20 | 6 | 1 | 1 | – | N#Cc1ccc([C@H]2CCCCc3cncn32)c(-c2ccc(F)cc2)c1 | 66 | IC50 [7]: 0.3 nM; IC50 [8]: 1 nM; IC50 [5]: 0.3 nM; IC50 [6]: 0.4 nM
21 | – | – | 792 | 99 | N#Cc1ccc(C2CCCc3cncn32)c(Cl)c1 (racemic) | – | –
22 | – | – | 464 | 100 | Cc1cc(C#N)ccc1C1CCCc2cncn21 (racemic) | – | –
23 | – | – | 390 | 100 | COc1cc(C#N)ccc1C1CCCc2cncn21 (racemic) | – | –
24 | 377 | 42 | – | – | N#Cc1ccc([C@H]2CCc3cncn32)c(F)c1 [OSILODROSTAT] | 65 | IC50 [8]: 111 nM; IC50 (Cytochrome P450 2D6): > 10000 nM; IC50 (Cytochrome P450 2C9): > 10000 nM
